# Compound activity from PubChem.
# SENP7 inh = SENP7 protease inhibition; Q9BQF6; recombinant SENP7, Z-RLRGG-aminoluciferin luminescence, 40 min; inhibition, % at 5 µM; hit rate 1.5% among 330,000;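 active means inhibition above about 50% at the single test dose, limit read from the data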;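 further: plate controls were DMSO with enzyme for no effect and no enzyme buffer wells for full effect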
# Target sequence (Q9BQF6 706-1050 limits assumed): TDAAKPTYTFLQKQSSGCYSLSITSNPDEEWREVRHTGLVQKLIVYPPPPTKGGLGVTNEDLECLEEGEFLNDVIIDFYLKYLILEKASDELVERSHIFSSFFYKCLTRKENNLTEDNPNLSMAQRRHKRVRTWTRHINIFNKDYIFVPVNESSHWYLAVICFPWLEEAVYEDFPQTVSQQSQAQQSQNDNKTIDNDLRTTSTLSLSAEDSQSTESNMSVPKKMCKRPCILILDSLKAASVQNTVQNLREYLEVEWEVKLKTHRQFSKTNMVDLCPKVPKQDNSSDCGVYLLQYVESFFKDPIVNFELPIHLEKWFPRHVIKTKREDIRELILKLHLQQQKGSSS
# SENP6 inh = blocks the human protease SENP6 | Q9GZR1 | Recombinant SENP6 catalytic domain, aminoluciferin luminescence | inhibition, % at 10 µM | hit rate 1.8% among 330,000 | AID 2599;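 active means inhibition above about 50% at the single tested dose, limit read from the data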;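 further: plate controls were DMSO wells with enzyme for no effect and DMSO wells lacking enzyme for full effect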
# SENP8 block-1 = SENP8 (human) protease inhibition; hit rate 0.64% among 360,000; recombinant SENP8, Nedd8 substrate fluorescence; inhibition, % at 20 µM; Q96LD8; in the data active means inhibition mostly above about 40%, no sharp cut-off; inactive means mostly below about 27%
# SENP1 FRET inh = blocks the human SENP1 SUMO protease catalytic domain; Q9P0U3; recombinant SENP1 catalytic domain, CyPet-SUMO1-YPet FRET cleavage; inhibition, % at 10 µM; hit rate 0.21% among 360,000; AID 624204;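 active means inhibition at least 30% at 10 µM, raw YFP signal under a set limit, fluorescence ratio 0.5 to 1.5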;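 further: 0% = enzyme with DMSO and 100% = no enzyme wells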
# Target sequence (Q9P0U3 419-644 limits assumed): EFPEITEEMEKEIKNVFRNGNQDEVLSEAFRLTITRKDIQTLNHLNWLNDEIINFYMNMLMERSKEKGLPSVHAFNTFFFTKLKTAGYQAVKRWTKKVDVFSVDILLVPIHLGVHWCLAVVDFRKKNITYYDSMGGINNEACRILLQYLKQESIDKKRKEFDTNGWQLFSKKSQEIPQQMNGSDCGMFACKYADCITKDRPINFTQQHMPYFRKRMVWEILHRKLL
#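 Test system: hSENP1 catalytic domain, recombinant; Amount: 20 pM final SENP1 enzyme; Medium: Tris pH 8 buffer plus EDTA, NaCl, BME, BSA, NP40, catalase; Schedule: 50 min enzyme reaction, room temperature, light-protected; Technique: FRET fluorescence in CFP and YFP emission channels; Controls: no-enzyme wells low, DMSO-plus-enzyme wells high control.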
# SENP8 block-2 = inhibitors of human SENP8 protease; Q96LD8; purified SENP8, Z-RLRGG-aminoluciferin cleavage, luminescence; inhibition, % at 10 µM; hit rate 1.2% among 330,000; in the data active means inhibition above about 50%
# SENP8 conf = human SENP8 inhibition, confirmed | shares compounds with SENP7 inh | inhibition, % at 12.5 µM | hit rate 40% among 6,200 | Recombinant SENP8, Z-RLRGG-aminoluciferin luminescence, 60 min;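 active means mean inhibition across replicates above about 50%, limit read from the data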
# SENP6 conf = human SENP6 inhibition, confirmed | shares compounds with SENP7 inh | recombinant SENP6, Z-RLRGG-aminoluciferin luminescence | inhibition, % at 12.5 µM | hit rate 58% among 6,200
# SENP7 confirm = confirmation of human SENP7 protease inhibitors; shares compounds with SENP7 inh; recombinant SENP7, Z-RLRGG-aminoluciferin luminescence, 40 min; inhibition, % at 12.5 µM; hit rate 69% among 6,200; AID 488917
# Casp3 select = selectivity test for SENP inhibitors: human caspase-3 inhibition. hit rate 60% among 6,200. shares compounds with SENP7 inh. purified caspase-3, Z-DEVD-aminoluciferin luminescence, 60 min. inhibition, % at 12.5 µM;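 active means mean inhibition above about 50%, limit read from the data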;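 further: plate controls were enzyme with DMSO for no effect and wells without caspase-3 for full effect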
# SENP luc ctr = interferes with luciferase luminescence in SENP counter-screen. shares compounds with SENP7 inh. Pre-incubated SENP8/Z-RLRGG-aminoluciferin, luciferase luminescence interference. inhibition, % at 12.5 µM. hit rate 39% among 6,200;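 active means mean inhibition above about 50% when retested at one dose, limit read from the data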;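 further: plate controls were DMSO wells with completed reaction for no effect and substrate without enzyme for full effect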
# Starred values were filed as active, the others as inactive; · = no result given. In the library only some 2.5% were active in any assay of this set; here they are far more common.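 How the source made its calls, unless noted: active means mean inhibition above about 50% in the one-dose retest (limit read from the data); inactive means the rest.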
SMILES,SENP7 inh,SENP6 inh,SENP8 block-1,SENP1 FRET inh,SENP8 block-2,SENP8 conf,SENP6 conf,SENP7 confirm,Casp3 select,SENP luc ctr
Fc1cc(F)c2nc(N3CCCCC3)sc2c1,75*,36,10,-20,61*,11,75*,95*,72*,20
CCCc1cc(=O)oc2cc(OCC(=O)N3CCN(C(=O)C4COc5ccccc5O4)CC3)ccc12 (stereo not drawn),-1,0,-156,-4,-2,·,·,·,·,·
O=C(Nc1ccc(NC(=O)C2CC2)nc1)c1ccccn1,52*,55*,3,2,5,30,35,61*,70*,23
CC(C)C(C(=O)NCC1CCCO1)N(CC1CCCO1)C(=O)CNS(=O)(=O)c1ccccc1 (stereo not drawn),4,-14,12,3,4,·,·,·,·,·
Nc1ccc(-c2nc3ccc(N)cc3o2)cc1,61*,68*,-423,-17,47,38,45,82*,79*,62*
O=C(CNC(=O)OCc1ccccc1)OC(c1ccccc1)c1ccccc1,·,·,12,1,·,·,·,·,·,·
O=C1/C(=C\c2ccc(O)c(O)c2)SC(=S)N1Cc1ccccc1,-8,55*,36*,-26,47,70*,69*,72*,18,49
Cc1ccc(C(=O)NCC(=O)OCN2C(=O)c3ccccc3C2=O)cc1C,7,-12,14,-1,-5,·,·,·,·,·
O=C(Nc1cccc(OC(F)(F)F)c1)c1cccc2c(-c3cccnc3)coc12,·,·,18,0,·,·,·,·,·,·
O=C(NCCCCc1ccccc1)c1ccc(F)cc1,12,1,23,2,-11,·,·,·,·,·
CNc1cc([N+](=O)[O-])ccc1N/C=C/C(=O)c1ccc2c(c1)OCO2,-5,3,29,27,-9,·,·,·,·,·
O=C(CSc1nnnn1-c1ccccc1)NCCCN1CCCC1=O,5,12,2,1,4,·,·,·,·,·
Cc1ccnc(NC(=O)c2ccccc2[N+](=O)[O-])c1,-10,19,29,2,-1,·,·,·,·,·
CCc1ccc(NC(=O)CSc2nc(=O)n(CCCN(C)C)c3c2CCC3)cc1,2,9,9,2,-4,·,·,·,·,·
Cc1cc2nc(-c3cccnc3SCC(=O)NCc3ccco3)[nH]c2cc1C,88*,84*,-290,-20,74*,91*,90*,98*,90*,86*
Clc1ccc(C2=NN=C3COc4ccccc4N3C2)cc1,8,20,-22,-2,-5,·,·,·,·,·
O=C(COC(=O)c1ccc([N+](=O)[O-])s1)Nc1ccc(F)cc1,40,66*,34,2,69*,68*,88*,48,13,-5
CCCS/C(N)=N/N=C/c1cc(C)ccc1O,11,53*,32,3,10,20,17,59*,20,17
Cc1noc(N)c1C(=O)Nc1ccc(C(C)(C)C)cc1,86*,29,14,0,69*,14,80*,96*,80*,80*
O=C(Nc1ccc2c(c1)OCO2)c1cccc(F)c1,76*,79*,13,1,46,54*,54*,87*,82*,70*
Cc1ccc(S(=O)(=O)N2CCN(c3nc(-c4cccs4)nc4ccccc34)CC2)cc1,·,·,-135,-19,·,·,·,·,·,·
CCOC(=O)C1C(=O)CC(=O)C(C(=O)OCC)C1c1ccc(O)cc1 (stereo not drawn),·,·,17,1,·,·,·,·,·,·
Cc1cc(=O)[nH]c(N/N=C/c2cc(C)n(-c3ccccc3)c2C)n1,13,66*,-263,-1,36,66*,64*,87*,76*,16
COc1ccc(-c2cn(CCC(=O)O)c(C)n2)cc1,25,85*,9,2,81*,-8,85*,94*,27,40
O=C(COc1ccc(Cl)cc1)Nc1cccc(-c2ccc(N3CCOCC3)nn2)c1,68*,54*,-6,1,12,12,20,23,14,0
SMILES,SENP7 inh,SENP6 inh,SENP8 block-1,SENP1 FRET inh,SENP8 block-2,SENP8 conf,SENP6 conf,SENP7 confirm,Casp3 select,SENP luc ctr
Cc1ccc2c(c1)N(CC(=O)NCCc1ccccc1)C(=O)c1cccnc1O2,1,11,9,3,4,·,·,·,·,·
CC[C@@H]1CC2=C(C(=O)OC(C)(C)O2)[C@H](c2ccc(Cl)cc2)O1,·,·,17,-2,·,·,·,·,·,·
OCCC1CN(Cc2cccc3nccnc23)CCN1Cc1ccc(F)cc1 (stereo not drawn),13,14,21,-1,5,·,·,·,·,·
O=C(c1ccccc1)c1ccc2c(c1)OCCCO2,62*,44,1,-3,28,28,34,75*,54*,55*
Cc1ccc(-c2cc3c(N=O)c4ccccc4c-3n[nH]2)cc1,101*,100*,0,-1,23,39,30,21,55*,8
O=C1CCC(=O)N1c1ccc(-c2nc3ccccc3s2)cc1,94*,89*,-45,5,70*,42,62*,83*,72*,26
Cc1cccc(C(=O)Nc2scc(-c3ccc(Br)cc3)c2C(=O)O)c1,7,39,-28,0,72*,21,54*,28,24,10
O=[N+]([O-])c1cccc(C=Nc2cccc3ccccc23)c1O,43,88*,-280,-21,85*,11,39,4,1,-1
O=C(CC(NC(=O)OCc1ccccc1)C(=O)OCc1ccccc1)OCc1ccccc1 (stereo not drawn),·,·,-4,-3,·,·,·,·,·,·
N/C(=N\OC(=O)c1cccc(F)c1)c1ccccc1,95*,91*,13,1,77*,83*,85*,97*,92*,78*
O=C(c1ccc([N+](=O)[O-])cc1)c1cc2ccc(O)cc2oc1=O,71*,83*,12,-5,78*,23,65*,6,71*,7
c1ccc2nc(-c3nc4ccccc4o3)ccc2c1,100*,98*,-296,8,97*,98*,100*,102*,99*,95*
Nc1nc2n(n1)C(c1cccc(Cl)c1)CC(c1ccc(F)cc1)N2 (stereo not drawn),65*,-9,-42,-117,-7,8,6,-10,-4,-1
O=C(O)c1cccc(NC(=O)C2CCCO2)c1 (stereo not drawn),14,6,8,2,0,·,·,·,·,·
CC(NC(=O)c1ccc2c(c1)C(=O)N(Cc1cccnc1)C2=O)c1ccccc1 (stereo not drawn),-4,-16,4,1,-4,·,·,·,·,·
